# Screens: PubChem, several laboratories
# PLAP activator – human PLAP activation | P05187 | activation fold at 20 µM | 96,000 tested, 1.2% active | purified PLAP enzyme, luminescent substrate read-out; active compounds read high; in the data active = activation fold above about 2
# Target sequence (P05187 whole entry, looked up): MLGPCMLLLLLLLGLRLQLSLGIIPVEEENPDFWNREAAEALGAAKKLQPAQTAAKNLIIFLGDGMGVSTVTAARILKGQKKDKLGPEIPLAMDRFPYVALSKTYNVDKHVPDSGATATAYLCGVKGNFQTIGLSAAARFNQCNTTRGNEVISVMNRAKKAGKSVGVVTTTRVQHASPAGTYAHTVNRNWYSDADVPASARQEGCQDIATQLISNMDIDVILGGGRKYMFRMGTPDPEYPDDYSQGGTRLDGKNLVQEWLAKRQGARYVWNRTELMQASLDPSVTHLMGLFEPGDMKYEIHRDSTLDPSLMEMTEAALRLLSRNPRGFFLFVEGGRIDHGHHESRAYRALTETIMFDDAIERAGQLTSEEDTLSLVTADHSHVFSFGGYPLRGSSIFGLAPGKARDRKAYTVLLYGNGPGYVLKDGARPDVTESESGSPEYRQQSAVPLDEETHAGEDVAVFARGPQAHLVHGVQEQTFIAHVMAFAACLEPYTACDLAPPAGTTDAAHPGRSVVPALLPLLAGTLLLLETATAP
# Ecoli WT expand – blocks growth of wild type E. coli BW25113 | OD600 absorbance | growth inhibition, % at 100 µM | 98,000 tested, 0.15% active | AID 710;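 active = growth inhibition above about 50% at one test dose, limit read from the data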;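 note: growth measured after 20 h incubation at 37 °C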
# tolC growth inh – growth inhibitors of E. coli BW25113 tolC mutant. OD615. growth inhibition, % at 10 µM (by protocol). 65,000 tested, 2.2% active. AID 573;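 active = growth inhibition at or above a cutoff equal to the mean over every tested compound plus 3 SD, cut at about 60% in these data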;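 note: growth measured after 20 h incubation at 37 °C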
#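 Doses: one dose of 10 µM final / Material: E. coli BW25113 ΔtolC::kan, tolC deletion mutant strain / Buffer or medium: LB with kanamycin 50 µg/mL / Evaluation: percent growth inhibition / Detection: optical density read at 615 nm / Incubation: 37 °C, 20 h exposure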
# PostGolgi yeast – growth inhibition of a yeast mutant, post-Golgi transport screen; post-Golgi transport phenotypic cell assay; inhibition, % at 10 µM; 98,000 tested, 0.9% active; AID 739;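 note: yeast cells grown in 1536-well plates; yeast grown about 18 h at 30C before absorbance read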
# PostGolgi ctrl – growth of the yeast control strain, post-Golgi counter-screen | efflux-deficient yeast background strain, growth absorbance A615, 16 h | inhibition, % at 10 µM | 98,000 tested, 5% active
# An asterisk follows results filed as active; x = no result shown. Hits are enriched below; roughly 7.2% of the tested compounds scored in any of these assays. Cut-off read from the data, not from the text of the source, unless noted: active = inhibition above about 30%; inactive = the rest.
SMILES,PLAP activator,Ecoli WT expand,tolC growth inh,PostGolgi yeast,PostGolgi ctrl
Cc1ccc(Cl)cc1N1CCN(C(=O)Cc2cn(C)c3ccccc23)CC1,2*,-11,x,1,10
Cc1noc(C)c1COC(=O)c1cc(C)n(-c2ccccc2)c1C,0.9,-7,93*,3,8
CC(C)Cc1cc(C(=O)Nc2cc(C(F)(F)F)ccc2Cl)no1,0.9,-8,x,-8,-5
Cn1c(=O)c2cc(S(=O)(=O)NC(C(=O)Nc3cccnc3)c3ccccc3)ccc2n(C)c1=O (stereo not drawn),2.6*,4,-11,-2,9
COC(=O)c1cc(NC(=O)Cc2ccc(OC)cc2)cc(C(=O)OC)c1,0.7,0,x,2,8
Cc1cc(C)c(S(=O)(=O)c2ccccc2)c(Cl)n1,1.2,8,x,1,4
Nc1c(C(=O)c2ccc(Br)s2)oc2ccccc12,0.7,4,4,2,37*
O=C1NC(=S)SC1=C1CCCCCC1,1.3,-1,21,8,64*
Cc1nn(-c2ccc(Cl)cc2)c2sc(C(=O)N3CCN(C(=O)c4ccco4)CC3)cc12,0.9,x,9,x,x
CC(=O)n1c2c(c3ccccc31)OC(N)=C(C#N)C2c1ccc(C(C)C)cc1 (stereo not drawn),1,-2,x,18,34*
O=c1cc2c(nn1Cc1cccc(Cl)c1)-c1ccccc1CC2,1.2,-8,x,20,76*
CCOC(=O)Cn1nc(-c2ccc(Cl)cc2)ccc1=O,1.1,-2,3,-4,36*
COc1cccc(-c2nnc(NC(=O)c3ccc(S(=O)(=O)N4CC(C)OC(C)C4)cc3)o2)c1 (stereo not drawn),1.5,0,98*,-4,-2
Clc1cccc(Cl)c1COc1ccccn1,0.9,6,-1,2,14
CCOc1ccc(-n2c(Cc3ccccc3)nnc2SCc2c(C)noc2C)cc1,1.4,8,23,-6,9
CN(C)c1ncnc2c1NC1=C(S2)C(=NCCCC(=O)O)CC(C)(C)C1,2*,2,x,-3,1
O=C(N/N=C/c1ccccn1)c1ccc(Br)o1,2.4*,30,x,0,5
O=C(CCc1ccccc1)Nc1ncn[nH]1,2.6*,1,-19,-1,6
CC1CCc2c(sc(NC(=O)c3ccc(-c4ccccc4[N+](=O)[O-])o3)c2C#N)C1 (stereo not drawn),1,-13,x,10,-1
C[C@@H](C(=O)NCc1ccccc1)N1C(=O)C2CC=CCC2C1=O (stereo partly drawn),1.4,4,x,1,6
O=C1C2Sc3[nH]c(=O)sc3C(c3ccccc3)C2C(=O)N1c1ccc(Cl)cc1 (stereo not drawn),0.8,1,x,-19,6
O=C(c1noc2c1CCc1ccccc1-2)N1CCOCC1,1.2,4,-24,13,0
CCc1nnc(NC(=O)[C@@H](NC(=O)c2cccc(S(=O)(=O)N(CC)CC)c2)C(C)C)s1,1.7,5,x,0,4
CC(C)CNC(=S)NC1CC2CCCC(C1)N2Cc1ccco1 (stereo not drawn),1,-3,x,-9,31*
COc1ccc(NC(=O)C2CC(=O)OC2(C)C)cc1 (stereo not drawn),0.9,1,-8,10,-1
SMILES,PLAP activator,Ecoli WT expand,tolC growth inh,PostGolgi yeast,PostGolgi ctrl
CCOc1cc(N(CC)CC)ccc1/C=C(/C#N)c1nc2ccccc2[nH]1,0.6,-9,x,12,50*
Cc1ccccc1-c1nc(CN2CCC(C(=O)NCCCN3CCCC3)CC2)c(C)o1,1.8,2,-13,5,6
Cc1cc(C)cc(-n2nnc(C(=O)NCc3ccc4c(c3)OCO4)c2N)c1,x,-8,44,-3,31*
COc1ccc(C(=O)Nn2cc3c(c2-c2ccccc2)c(=O)n(C)c(=O)n3C)cc1,0.9,-6,-4,-10,-3
O=C(NCc1ccccc1)NC1(C(=O)N2CCN(c3ccccc3)CC2)CCCCC1,1.3,5,-4,2,2
Clc1ccc2nc(N3CCNCC3)nc(-c3ccccc3)c2c1,1.5,55*,18,25,14
O=C(N/N=C/c1cccc(OCc2ccccc2)c1)c1cccs1,0.7,-6,x,9,37*
CC1CCC(NC(=O)C2CCN(C(=O)NC3CCCCC3)CC2)CC1 (stereo not drawn),1.2,3,-20,17,3
COc1ccccc1-c1cc(-c2ccccc2)nc(SC(C(N)=O)c2ccccc2)c1C#N (stereo not drawn),1.1,7,x,12,2
COc1ccc(S(=O)(=O)Nc2ccc(S(=O)(=O)N3CCOCC3)cc2)cc1C,1.3,1,21,-3,36*
CCOC(=O)CC(=O)CSc1nc2nc(C)cc(C)n2n1,1.4,3,-8,-2,30*
O=C(CN1CCN(c2ccc(F)cc2)CC1)Nc1ccc(F)c(F)c1,1,-7,3,1,13
Cc1cccc(Cn2c(N(C)Cc3ccccc3)nc3c2c(=O)[nH]c(=O)n3C)c1,1,1,33,-5,47*
COc1ccc(OC)c(-n2nnnc2SCC(=O)Nc2ccc(C(=O)N3CCCCC3)cc2)c1,1.3,2,18,-4,13
CCOc1ccc(NC(=O)CN2CCN(CC(=O)Nc3ccc(Cl)c(C(F)(F)F)c3)CC2)cc1,1.7,-1,x,-3,35*
Cn1c(C(C#N)C2=C(Cl)C(=O)N(c3ccccc3)C2=O)nc2ccccc21 (stereo not drawn),1,-7,-2,-4,0
COC(=O)C1=C(C)NC2=C(C(=O)CCC2)C1c1ccccn1 (stereo not drawn),x,x,-4,x,x
Cc1ccc(C(=O)CC(=O)c2cc(Cl)ccc2O)cc1,0.7,-14,x,4,33*
O=[N+]([O-])c1cccc(/C=C/c2nc3ccc([N+](=O)[O-])cc3[nH]2)c1,0.9,-5,x,8,72*
CCOc1ccc(Cl)cc1CN1CCOCC1,0.9,12,x,-7,13
CC1CN(c2oc(COc3ccc(Cl)cc3Cl)nc2C#N)CC(C)O1 (stereo not drawn),x,-12,81*,-3,27
CC(=O)NCc1nc2ccccc2n1Cc1ccccc1C,1,-2,-1,-3,1
Cc1c(CCC(=O)O)c(=O)oc2cc3occ(-c4ccc(F)cc4)c3cc12,1.6,-9,100*,-10,6
CCCNC(=O)CC1C(=O)N(Cc2ccccc2)C(C)c2nc3ccccc3n21 (stereo not drawn),0.9,5,x,-4,-1
O=C(NCC(c1ccc(F)cc1)N1CCOCC1)c1ccc(Br)o1 (stereo not drawn),1.3,-5,-8,0,4
Clc1ccccc1OCc1nnc(-c2ccccc2Br)o1,1.1,-2,72*,8,14
COc1ccc(CN2CCN(c3ccccn3)CC2)cc1OCc1ccccc1,1.6,-9,11,0,-10
Cc1cc(-c2nnc(SCC(=O)Nc3ccccc3C(F)(F)F)o2)c(C)n1-c1ccccc1,1.2,-1,x,-1,12
COC(=O)c1ccc(C2CC(=O)Nc3cc(OC)c(OC)c(OC)c32)cc1 (stereo not drawn),1.1,-9,9,2,10
Cn1c(SCc2nc3ccccc3[nH]2)nnc1-c1cccnc1,1,3,-11,23,6
